The source made the active and inactive calls. No cut-off for these calls is given here.

The subject of assay [1] is MC3T3-E1. Description: Decrease in RANKL mRNA expression in mouse MC3T3-E1 cells at up to 4 uM after 48 hrs in presence of ascorbic acid and beta-glycerophosphate by real-time PCR analysis. Type of assay: functional, cell-based.
In assay [2] the test system is Mus musculus. Description: Effect on osteocalcin level in serum of OVX-induced bone loss ICR mouse model at 2 mg/kg, po for 12 weeks by ELISA (reference value: 176.9 +/- 4.7 ng/ml). The class given is functional. For orientation: ELISA stands for enzyme-linked immunosorbent assay.
In assay [3] the test system is Mus musculus. Description: Anti-osteoporotic activity in po dosed OVX-induced bone loss ICR mouse model assessed as increase in bone mineral density administered for 12 weeks by microcomputed tomography. The class given is functional, organism-based.
In assay [4] the test system is MC3T3-E1. The assay can be described thus: Upregulation of OPG protein expression in mouse MC3T3-E1 cells up to 4 uM after 48 hrs in presence of ascorbic acid and beta-glycerophosphate by Western blot analysis. Type of assay: functional, cell-based. In general terms: A western blot detects proteins with antibodies after separation by electrophoresis.
For assay [5], the system named is Osteoclast. Description: Inhibition of RANKL/M-CSF-induced osteoclast differentiation in mouse bone marrow-derived osteoclasts assessed as downregulation of NFATc1 protein expression up to 4 uM after 48 hrs by Western blot analysis. The class given is functional, cell-based. The method in brief:
(§1)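 Mouse bone marrow cells were taken from 4-week-old mice and primed 24 h in 30 ng/mL M-CSF. They were then given 100 ng/mL RANKL plus 30 ng/mL M-CSF, with or without compound, for 48 h. Lysates were made in boiling SDS buffer and quantified by BCA. 40–50 μg was run on SDS-PAGE and immunoblotted on PVDF with β-actin reference and ECL read-out.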

Assay [6] has as its system Mus musculus. The assay can be described thus: Effect on C-terminal telopeptide level in serum of OVX-induced bone loss ICR mouse model at 2 mg/kg, po for 12 weeks by ELISA (reference value: 95.7 +/- 3.8 ng/ml). The class given is functional.
Assay [7] concerns MC3T3-E1. The assay can be described thus: Increase in ALP mRNA expression in 2 days differentiated mouse MC3T3-E1 cells up to 4 uM after 48 hrs in presence of ascorbic acid and beta-glycerophosphate by real-time PCR analysis. The class given is functional, cell-based. The method in brief: (§2)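 MC3T3-E1 cells stimulated with 400 μM ascorbic acid and 5 mM β-glycerophosphate, with or without compound, 48 h. TRIzol RNA, real-time RT-PCR: 40 cycles of 95 °C 20 s, 56 °C 20 s, 72 °C 30 s. Ct of each transcript […] β-actin Ct, expressed relative to control samples.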
(Real-time PCR tracks product formation cycle by cycle.)

Assay [8] relates to Mus musculus. Description: Anti-osteoporotic activity in ovariectomized ICR mouse assessed as suppression of changes in trabecular separation in femur at 2 to 10 mg/kg, po after 12 weeks by microcomputed tomography. Type of assay: functional, organism-based.
In assay [9] the test system is Mus musculus. The assay can be described thus: Effect on TRAP activity in serum of OVX-induced bone loss ICR mouse model at 10 mg/kg, po for 12 weeks (reference value: 19.8 +/- 1.0 U/L). Type of assay: functional.
The species named for assay [10] is Mus musculus. Description: Activation of Wnt signaling pathway in mouse MC3T3-E1 cells assessed as increase in Runx2 protein expression up to 4 uM after 48 hrs in presence of ascorbic acid and beta-glycerophosphate by Western blot analysis. Type of assay: cell-based. The essentials: (§3)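 MC3T3-E1 cells given 400 μM ascorbic acid plus 5 mM β-glycerophosphate, exposed to test compound or not for 48 h. Lysed in boiling SDS sample buffer, protein measured by BCA. 40−50 μg of lysate run on 8% or 10% SDS-PAGE and transferred to PVDF. Blocked in 5% milk, probed with primary antibodies for 3 h at room temperature or overnight at 4 °C, detected by ECL.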

Assay [11] deals with Mus musculus. The assay can be described thus: Anti-osteoporotic activity in ovariectomized ICR mouse assessed as suppression of changes in structure model index levels in femur at 2 to 10 mg/kg, po after 12 weeks by microcomputed tomography. Type of assay: functional, organism-based.
The subject of assay [12] is MC3T3-E1. The assay can be described thus: Upregulation of ALP protein expression in 2 days differentiated mouse MC3T3-E1 cells up to 4 uM after 48 hrs in presence of ascorbic acid and beta-glycerophosphate by Western blot analysis. The class given is functional, cell-based.
In assay [13] the test system is Mus musculus. Description: Effect on TRAP activity in serum of OVX-induced bone loss ICR mouse model at 2 mg/kg, po for 12 weeks (reference value: 19.8 +/- 1.0 U/L). The class given is functional.
Assay [14] deals with Mus musculus. Description: Anti-osteoporotic activity in ovariectomized ICR mouse assessed as increase in trabecular number in femur at 2 to 10 mg/kg, po after 12 weeks by microcomputed tomography. The class given is functional, organism-based.
The test system of assay [15] is MC3T3-E1. The assay can be described thus: Increase in OPG to RANKL mRNA expression ratio in mouse MC3T3-E1 cells up to 4 uM after 48 hrs in presence of ascorbic acid and beta-glycerophosphate by real-time PCR analysis. The class given is functional, cell-based. The method in brief:
as §2

Assay [16] relates to Osteoclast. Description: Inhibition of RANKL/M-CSF-induced osteoclast differentiation in mouse bone marrow-derived osteoclasts assessed as downregulation of c-Fos protein expression up to 4 uM after 48 hrs by Western blot analysis. The class given is functional, cell-based. The essentials:
as §1

For assay [17], the system named is Mus musculus. The assay can be described thus: Decrease in OVX-induced increase in body weight in ICR mouse at 2 to 10 mg/kg, po for 12 weeks. The class given is functional, organism-based.
For assay [18], the target named is T1, Catenin beta-1 (Mus musculus) (UniProt Q02248).
T1 sequence (whole entry): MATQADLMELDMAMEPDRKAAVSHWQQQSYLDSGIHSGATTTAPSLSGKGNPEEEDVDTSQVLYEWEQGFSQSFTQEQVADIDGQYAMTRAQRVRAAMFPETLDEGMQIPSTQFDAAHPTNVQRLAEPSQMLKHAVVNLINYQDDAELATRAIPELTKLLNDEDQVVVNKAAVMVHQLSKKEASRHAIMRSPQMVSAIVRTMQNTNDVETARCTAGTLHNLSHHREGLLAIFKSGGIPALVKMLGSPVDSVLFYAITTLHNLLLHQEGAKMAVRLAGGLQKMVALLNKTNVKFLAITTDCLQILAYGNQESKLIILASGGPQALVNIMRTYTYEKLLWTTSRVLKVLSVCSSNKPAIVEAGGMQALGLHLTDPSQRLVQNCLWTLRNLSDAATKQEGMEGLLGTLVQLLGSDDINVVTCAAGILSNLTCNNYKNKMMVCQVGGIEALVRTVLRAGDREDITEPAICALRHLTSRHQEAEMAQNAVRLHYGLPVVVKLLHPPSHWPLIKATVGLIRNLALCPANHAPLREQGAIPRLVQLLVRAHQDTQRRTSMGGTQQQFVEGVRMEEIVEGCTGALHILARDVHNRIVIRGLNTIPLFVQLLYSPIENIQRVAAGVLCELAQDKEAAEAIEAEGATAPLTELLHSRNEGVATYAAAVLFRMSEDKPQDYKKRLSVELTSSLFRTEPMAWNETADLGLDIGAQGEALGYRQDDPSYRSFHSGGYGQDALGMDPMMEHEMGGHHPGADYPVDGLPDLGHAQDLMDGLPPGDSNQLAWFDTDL
The assay can be described thus: Downregulation of beta-catenin phosphorylated protein expression in mouse MC3T3-E1 cells up to 4 uM after 48 hrs in presence of ascorbic acid and beta-glycerophosphate by Western blot analysis. The class given is cell-based. The essentials: as §3

For assay [19], the species on record is Mus musculus. Description: Activation of Wnt signaling pathway in mouse MC3T3-E1 cells assessed as upregulation of cyclin D1 protein expression after 48 hrs in presence of ascorbic acid and beta-glycerophosphate by Western blot analysis. Type of assay: cell-based. The method in brief:
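MC3T3-E1 cells with 400 μM ascorbic acid and 5 mM β-glycerophosphate, with or without compound, for 48 h. Whole-cell lysates (40−50 μg, BCA) separated by SDS-PAGE, blotted to PVDF. c-Myc and cyclin D1 probed with primary antibodies, then secondary antibody for 90 min, read by chemiluminescence.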

`C[C@]1(OC(=O)/C=C/c2ccccc2)C[C@@H](O)[C@]2(O)C=CO[C@@H](O[C@@H]3O[C@H](CO)[C@@H](O)[C@H](O)[C@H]3O)[C@@H]21` [HARPAGOSIDE]: the outcome in the assay with MC3T3-E1 [1], in the assay on MC3T3-E1 [4], with Mus musculus [8], in the assay filed under Mus musculus [10], in the assay with Mus musculus [11] and in the assay with Mus musculus [14] was Active. Also, the outcome (with MC3T3-E1 [15]; in the assay on Mus musculus [17]; in [18]) was Active. The Activity is 170 ng/mL in the assay with Mus musculus [2]; “Dose-dependent effect” in the assay with Mus musculus [3]; 88.5 ng/mL in the assay with Mus musculus [6]; “Dose-dependent effect” with MC3T3-E1 [7]; 7.7 U/L in the assay on Mus musculus [9]; “Dose-dependent effect” with MC3T3-E1 [12]. For the same molecule, the Activity with Mus musculus [13] was 10.4 U/L; in the assay filed under Mus musculus [19], “Dose-dependent effect”. Further, the inhibition entry in the assay on Osteoclast [5] and in the assay with Osteoclast [16] was “Active” in each case.

Values taken from ChEMBL document CHEMBL4052590, “Anti-Osteoporotic Activity of Harpagoside by Upregulation of the BMP2 and Wnt Signaling Pathways in Osteoblasts and Suppression of Differentiation in Osteoclasts” (J Nat Prod, 2017).
